Reference: ChEMBL document CHEMBL3102840, “Synthesis and anti-proliferative activity of aromatic substituted 5-((1-benzyl-1H-indol-3-yl)methylene)-1,3-dimethylpyrimidine-2,4,6(1H,3H,5H)-trione analogs against human tumor cell lines” (2014)

Legend:
Format in all cases: functional
[1] = Cytotoxicity against human OVCAR5 cells after 48 hrs by SRB assay; details: OVCAR-5, 48 h
In short: (§1)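 Five-dose run from the sixty-line panel, at 10−4, 10−5, 10−6, 10−7 and 10−8 M. SRB-stain OD is read just before compound addition, after 48 hrs of exposure, and in vehicle controls, giving percentage growth; negative growth indicates cytotoxicity. GI50 is the concentration giving 50% reduction in net protein increase versus control cells. LC50 is the concentration lethal to 50% of cells.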

[2] = test system: SK-OV-3; test: Cytotoxicity against human SKOV3 cells after 48 hrs by SRB assay; details: SK-OV-3, 48 h; in short: as §1
[3] = test system: SW-620; test: Cytotoxicity against human SW620 cells after 48 hrs by SRB assay; details: SW-620, 48 h; in short: as §1
[4] = test system: NCI-H460; test: Cytotoxicity against human NCI-H460 cells after 48 hrs by SRB assay; details: NCI-H460, 48 h; in short: as §1
[5] = test system: BT-549; test: Cytotoxicity against human BT549 cells after 48 hrs by SRB assay; details: BT-549, 48 h; in short: as §1
[6] = test system: 786-0; test: Cytotoxicity against human 786-0 cells after 48 hrs by SRB assay; details: 786-0, 48 h; in short: as §1
[7] = test system: SN12C; test: Cytotoxicity against human SN12C cells after 48 hrs by SRB assay; in short: as §1
[8] = test system: IGROV-1; test: Cytotoxicity against human IGROV1 cells after 48 hrs by SRB assay; details: IGROV-1, 48 h; in short: as §1
[9] = test system: TK-10; test: Cytotoxicity against human TK10 cells assessed as growth inhibition at 10 uM after 48 hrs by SRB assay; details: TK-10, 48 h, read-out: GI
In short: (§2)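 Single-dose screen at 10µM across the sixty-cell-line panel. Percentage growth is derived from SRB-stain OD taken just before compound exposure, after 48 hrs exposure, and in vehicle-treated controls. Negative values indicate cytotoxicity.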

[10] = test system: OVCAR-8; test: Cytotoxicity against human OVCAR8 cells after 48 hrs by SRB assay; details: OVCAR-8, 48 h; in short: as §1
[11] = test system: LOX IMVI; test: Cytotoxicity against human LOXIMVI cells after 48 hrs by SRB assay; in short: as §1
[12] = test system: MDA-MB-468; test: Cytotoxicity against human MDA-MB-468 cells assessed as growth inhibition at 10 uM after 48 hrs by SRB assay; details: MDA-MB-468, 48 h, read-out: GI; in short: as §2
[13] = test system: NCI-H226; test: Cytotoxicity against human NCI-H226 cells after 48 hrs by SRB assay; details: NCI-H226, 48 h; in short: as §1
[14] = test system: MDA-MB-435; test: Cytotoxicity against human MDA-MB-435 cells after 48 hrs by SRB assay; details: MDA-MB-435, 48 h; in short: as §1
[15] = test system: NCI-H23; test: Cytotoxicity against human NCI-H23 cells after 48 hrs by SRB assay; details: NCI-H23, 48 h; in short: as §1
[16] = test system: MDA-MB-468; test: Cytotoxicity against human MDA-MB-468 cells after 48 hrs by SRB assay; details: MDA-MB-468, 48 h; in short: as §1
[17] = Cytotoxicity against human NCI-ADR-RES cells after 48 hrs by SRB assay; in short: as §1
[18] = test system: A498; test: Cytotoxicity against human A498 cells after 48 hrs by SRB assay; details: A498, 48 h; in short: as §1
[19] = test system: T47D; test: Cytotoxicity against human T47D cells after 48 hrs by SRB assay; in short: as §1
[20] = test system: COLO 205; test: Cytotoxicity against human COLO205 cells after 48 hrs by SRB assay; details: COLO 205, 48 h; in short: as §1
[21] = test system: A498; test: Cytotoxicity against human A498 cells assessed as growth inhibition at 10 uM after 48 hrs by SRB assay; details: A498, 48 h, read-out: GI; in short: as §2
[22] = test system: NCI-H226; test: Cytotoxicity against human NCI-H226 cells assessed as growth inhibition at 10 uM after 48 hrs by SRB assay; details: NCI-H226, 48 h, read-out: GI; in short: as §2
[23] = test system: K562; test: Cytotoxicity against human K562 cells after 48 hrs by SRB assay; details: K562, 48 h, read-out: LC50 (the source's name); in short: as §1
[24] = test system: HCT-116; test: Cytotoxicity against human HCT116 cells after 48 hrs by SRB assay; details: HCT-116, 48 h; in short: as §1
[25] = test system: SF-295; test: Cytotoxicity against human SF295 cells after 48 hrs by SRB assay; details: SF-295, 48 h; in short: as §1
[26] = test system: SR; test: Cytotoxicity against human SR cells after 48 hrs by SRB assay; in short: as §1
[27] = test system: MCF7; test: Cytotoxicity against human MCF7 cells after 48 hrs by SRB assay; details: MCF7, 48 h; in short: as §1
[28] = Cytotoxicity against human UACC257 cells after 48 hrs by SRB assay; details: UACC-257, 48 h; in short: as §1
[29] = test system: TK-10; test: Cytotoxicity against human TK10 cells after 48 hrs by SRB assay; details: TK-10, 48 h; in short: as §1
[30] = test system: SNB-19; test: Cytotoxicity against human SNB19 cells after 48 hrs by SRB assay; details: SNB-19, 48 h; in short: as §1
[31] = test system: SK-MEL-5; test: Cytotoxicity against human SK-MEL-5 cells after 48 hrs by SRB assay; details: SK-MEL-5, 48 h; in short: as §1
[32] = Cytotoxicity against human OVCAR5 cells assessed as growth inhibition at 10 uM after 48 hrs by SRB assay; details: OVCAR-5, 48 h, read-out: GI; in short: as §2
[33] = test system: HOP-62; test: Cytotoxicity against human HOP62 cells after 48 hrs by SRB assay; details: HOP-62, 48 h; in short: as §1
[34] = test system: UACC-62; test: Cytotoxicity against human UACC62 cells after 48 hrs by SRB assay; details: UACC-62, 48 h; in short: as §1
[35] = test system: SK-MEL-2; test: Cytotoxicity against human SK-MEL-2 cells after 48 hrs by SRB assay; details: SK-MEL-2, 48 h; in short: as §1
[36] = test system: MDA-MB-231; test: Cytotoxicity against human MDA-MB-231 cells after 48 hrs by SRB assay; details: MDA-MB-231, 48 h; in short: as §1
[37] = test system: RXF 393; test: Cytotoxicity against human RXF393 cells after 48 hrs by SRB assay; details: RXF 393, 48 h; in short: as §1
[38] = read-out: LC50 (the source's name)

CN1C(=O)C(=Cc2cn(Cc3ccc(F)cc3)c3ccccc23)C(=O)N(C)C1=O
GI50 [1]: 0.11 µM | CC50 [1, 38]: > 100 µM | GI50 [2]: 15.3 µM | LC50 [2]: > 100 µM | GI50 [3]: > 100 µM | CC50 [3, 38]: > 100 µM | GI50 [4]: 0.37 µM | CC50 [4, 38]: > 100 µM | GI50 [5]: 24.1 µM | CC50 [5, 38]: > 100 µM | GI50 [6]: 22.7 µM | LC50 [6]: > 100 µM | GI50 [7]: > 100 µM | CC50 [7, 38]: > 100 µM | GI50 [8]: 4.33 µM | CC50 [8, 38]: > 100 µM | inhibition of growth at 10 µM [9]: -15% | GI50 [10]: > 100 µM | CC50 [10, 38]: > 100 µM | GI50 [11]: > 100 µM | CC50 [11, 38]: > 100 µM | inhibition of growth at 10 µM [12]: -71% | GI50 [13]: 2.56 µM | CC50 [13, 38]: > 100 µM | GI50 [14]: > 100 µM | LC50 [14]: > 100 µM | GI50 [15]: 51.5 µM | LC50 [15]: > 100 µM | GI50 [16]: 0.03 µM | LC50 [16]: 0.5 µM | GI50 [17]: > 100 µM | CC50 [17, 38]: > 100 µM | GI50 [18]: 0.07 µM | LC50 [18]: 0.67 µM | GI50 [19]: 5.38 µM | LC50 [19]: > 100 µM | GI50 [20]: 1.44 µM | CC50 [20, 38]: > 100 µM | inhibition of growth at 10 µM [21]: -85% | inhibition of growth at 10 µM [22]: -78% | CC50 [23]: > 100 µM | GI50 [24]: 6.26 µM | LC50 [24]: > 100 µM | GI50 [25]: 1.97 µM | LC50 [25]: > 100 µM | GI50 [26]: > 100 µM | LC50 (lethal concentration, 50%) [26]: > 100 µM | GI50 [27]: > 100 µM | LC50 [27]: > 100 µM | GI50 [28]: 2.52 µM | CC50 [28, 38]: > 100 µM | GI50 [29]: 0.59 µM | CC50 [29, 38]: > 100 µM | GI50 [30]: 26.7 µM | LC50 [30]: > 100 µM | GI50 [31]: > 100 µM | LC50 [31]: > 100 µM | inhibition of growth at 10 µM [32]: -33% | GI50 [33]: 7.7 µM | CC50 [33, 38]: > 100 µM | GI50 [34]: 2.89 µM | LC50 [34]: > 100 µM | GI50 [35]: 6.35 µM | GI50 [36]: 23.6 µM | CC50 [36, 38]: > 100 µM | GI50 [37]: 14.9 µM | LC50 (lethal concentration, 50%) [37]: > 100 µM
